Measured values published in ChEMBL document CHEMBL3600340, “Design and synthesis of new barbituric- and thiobarbituric acid derivatives as potent urease inhibitors: Structure activity relationship and molecular modeling studies” (Bioorg Med Chem, 2015).

Target: Urease (Canavalia ensiformis, UniProt P07374)
Test: Inhibition of jack bean Urease assessed as ammonia production after 15 mins by indophenol method
Method in brief: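 Jack bean urease preincubated with test compound (0.5 mM, concentration as printed) in buffer containing 100 mM urea at 30 °C for 15 min, pH 6.8. Ammonia quantified by indophenol method (phenol/nitroprusside plus alkaline hypochlorite). Absorbance read at 630 nm after 50 min.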

Sequence of Urease (P07374 whole entry): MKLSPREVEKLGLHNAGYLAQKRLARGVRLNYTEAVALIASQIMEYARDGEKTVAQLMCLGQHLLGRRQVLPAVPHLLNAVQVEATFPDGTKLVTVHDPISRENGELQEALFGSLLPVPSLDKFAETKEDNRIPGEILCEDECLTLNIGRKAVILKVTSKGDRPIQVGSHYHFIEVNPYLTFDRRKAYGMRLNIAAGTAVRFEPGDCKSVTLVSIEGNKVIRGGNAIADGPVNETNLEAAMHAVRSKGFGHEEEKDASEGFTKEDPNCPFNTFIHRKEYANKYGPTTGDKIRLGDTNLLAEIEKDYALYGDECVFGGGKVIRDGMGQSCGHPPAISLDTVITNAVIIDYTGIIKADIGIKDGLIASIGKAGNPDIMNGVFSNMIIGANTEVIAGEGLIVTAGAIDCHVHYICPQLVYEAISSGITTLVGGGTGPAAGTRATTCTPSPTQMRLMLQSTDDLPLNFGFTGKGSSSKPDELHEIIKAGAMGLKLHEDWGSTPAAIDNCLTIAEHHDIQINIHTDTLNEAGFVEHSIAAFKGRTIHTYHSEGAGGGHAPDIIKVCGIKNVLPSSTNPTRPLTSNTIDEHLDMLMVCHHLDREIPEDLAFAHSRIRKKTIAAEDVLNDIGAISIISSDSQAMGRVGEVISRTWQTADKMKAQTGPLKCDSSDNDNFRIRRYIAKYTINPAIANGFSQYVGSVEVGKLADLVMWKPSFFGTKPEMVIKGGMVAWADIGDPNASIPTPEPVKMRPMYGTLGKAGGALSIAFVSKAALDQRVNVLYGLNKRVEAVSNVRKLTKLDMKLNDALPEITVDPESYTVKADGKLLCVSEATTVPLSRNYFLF

Structure (SMILES) | IC50 [µM]
O=C1NC(=O)C(=CNc2ccc(C(=O)O)c(O)c2)C(=O)N1 | 88.3
O=C1NC(=O)C(=CNc2ccc([N+](=O)[O-])c(C(=O)O)c2)C(=O)N1 | 25.8
O=C1NC(=S)NC(=O)C1=CNc1ccccc1C(=O)O | 13
O=C1NC(=S)NC(=O)C1=CNc1cccc(C(=O)O)c1 | 21.8
O=C1NC(=S)NC(=O)C1=CNc1ccc(C(=O)O)cc1 | 8.93
O=C1NC(=S)NC(=O)C1=CNc1ccc(C(=O)O)c(O)c1 | 32.3
O=C1NC(=S)NC(=O)C1=CNc1cc([N+](=O)[O-])ccc1C(=O)O | 8.53
O=C1NC(=S)NC(=O)C1=CNc1cc(C(=O)O)ccc1O | 18.9
O=C1NC(=S)NC(=O)C1=CNc1ccc([N+](=O)[O-])c(C(=O)O)c1 | 39.8
O=C1NC(=S)NC(=O)C1=CNc1cc(C(=O)O)ccc1Cl | 26.7
O=C1NC(=O)C(=CNc2ccccc2S)C(=O)N1 | 52.6
O=C1NC(=S)NC(=O)C1=CNc1ccccc1C(F)(F)F | 65.3
O=C1NC(=S)NC(=O)C1=CNc1cccc(C(F)(F)F)c1 | 24.6
O=C1NC(=S)NC(=O)C1=CNc1ccc(C(F)(F)F)cc1 | 136
O=C1NC(=S)NC(=O)C1=CNc1cc([N+](=O)[O-])ccc1C(F)(F)F | 28.7
O=C1NC(=S)NC(=O)C1=CNc1cc(Cl)cc(Cl)c1 | 89.2
O=C1NC(=S)NC(=O)C1=CNc1ccc(I)cc1 | 41.3
O=C1NC(=S)NC(=O)C1=CNc1ccccc1O | 19.7
O=C1NC(=S)NC(=O)C1=CNc1ccccc1S | 15
